Experimental data taken from ChEMBL document CHEMBL3045504, “Activity of 1,4-benzoquinones against formosan subterranean termites (Coptotermes formosanus)” (2008).

Experiments:
Type in all cases: functional
Coptotermes formosanus [1] = experiment: Termiticidal activity against Coptotermes formosanus placed on 0.001 % wt/wt compound treated filter paper assessed as termite mortality measured 17 days post compound exposure
In short: (§1)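 Treated filter paper disks moistened with 100 µL water; 20 C. formosanus workers (third instar or greater) plus 1 soldier per dish from field colonies kept on spruce, ca. 100% RH, 26.6 °C. Daily mortality scored for 3 weeks; cumulative percent mortality from four replicates, each a different colony; water-only controls; ANOVA, protected Fisher LSD (P < 0.05) after arcsine square-root transform.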

Coptotermes formosanus [2] = experiment: Termiticidal activity against Coptotermes formosanus placed on 0.01 % wt/wt compound treated filter paper assessed as termite mortality measured 17 days post compound exposure; in short: as §1
Coptotermes formosanus [3] = experiment: Termiticidal activity against Coptotermes formosanus placed on 0.05 % wt/wt compound treated filter paper assessed as termite mortality measured 17 days post compound exposure; in short: as §1
Coptotermes formosanus [4] = experiment: Termiticidal activity against Coptotermes formosanus placed on 0.1 % wt/wt compound treated filter paper assessed as termite mortality measured 17 days post compound exposure; in short: as §1
Coptotermes formosanus [5] = experiment: Termiticidal activity against Coptotermes formosanus placed on 0.5 % wt/wt compound treated filter paper assessed as termite mortality measured 17 days post compound exposure; in short: as §1
Coptotermes formosanus [6] = experiment: Termiticidal activity against Coptotermes formosanus placed on 0.001 % wt/wt compound treated filter paper assessed as termite mortality measured 13 days post compound exposure; in short: as §1
Coptotermes formosanus [7] = experiment: Termiticidal activity against Coptotermes formosanus placed on 0.01 % wt/wt compound treated filter paper assessed as termite mortality measured 13 days post compound exposure; in short: as §1
Coptotermes formosanus [8] = experiment: Termiticidal activity against Coptotermes formosanus placed on 0.05 % wt/wt compound treated filter paper assessed as termite mortality measured 13 days post compound exposure; in short: as §1
Coptotermes formosanus [9] = experiment: Termiticidal activity against Coptotermes formosanus placed on 0.1 % wt/wt compound treated filter paper assessed as termite mortality measured 13 days post compound exposure; in short: as §1
Coptotermes formosanus [10] = experiment: Termiticidal activity against Coptotermes formosanus placed on 0.5 % wt/wt compound treated filter paper assessed as termite mortality measured 13 days post compound exposure; in short: as §1
Coptotermes formosanus [11] = experiment: Termiticidal activity against Coptotermes formosanus placed on 0.001 % wt/wt compound treated filter paper assessed as termite mortality measured 11 days post compound exposure; in short: as §1
Coptotermes formosanus [12] = experiment: Termiticidal activity against Coptotermes formosanus placed on 0.01 % wt/wt compound treated filter paper assessed as termite mortality measured 11 days post compound exposure; in short: as §1
Coptotermes formosanus [13] = experiment: Termiticidal activity against Coptotermes formosanus placed on 0.05 % wt/wt compound treated filter paper assessed as termite mortality measured 11 days post compound exposure; in short: as §1
Coptotermes formosanus [14] = experiment: Termiticidal activity against Coptotermes formosanus placed on 0.1 % wt/wt compound treated filter paper assessed as termite mortality measured 11 days post compound exposure; in short: as §1
Coptotermes formosanus [15] = experiment: Termiticidal activity against Coptotermes formosanus placed on 0.001 % wt/wt compound treated filter paper assessed as termite mortality measured 9 days post compound exposure; in short: as §1
Coptotermes formosanus [16] = experiment: Termiticidal activity against Coptotermes formosanus placed on 0.01 % wt/wt compound treated filter paper assessed as termite mortality measured 9 days post compound exposure; in short: as §1
Coptotermes formosanus [17] = experiment: Termiticidal activity against Coptotermes formosanus placed on 0.05 % wt/wt compound treated filter paper assessed as termite mortality measured 9 days post compound exposure; in short: as §1
Coptotermes formosanus [18] = experiment: Termiticidal activity against Coptotermes formosanus placed on 0.1 % wt/wt compound treated filter paper assessed as termite mortality measured 9 days post compound exposure; in short: as §1
Coptotermes formosanus [19] = experiment: Termiticidal activity against Coptotermes formosanus placed on 0.5 % wt/wt compound treated filter paper assessed as termite mortality measured 9 days post compound exposure; in short: as §1
Coptotermes formosanus [20] = experiment: Termiticidal activity against Coptotermes formosanus placed on 0.001 % wt/wt compound treated filter paper assessed as termite mortality measured 6 days post compound exposure; in short: as §1
Coptotermes formosanus [21] = experiment: Termiticidal activity against Coptotermes formosanus placed on 0.01 % wt/wt compound treated filter paper assessed as termite mortality measured 6 days post compound exposure; in short: as §1
Coptotermes formosanus [22] = experiment: Termiticidal activity against Coptotermes formosanus placed on 0.05 % wt/wt compound treated filter paper assessed as termite mortality measured 6 days post compound exposure; in short: as §1
Coptotermes formosanus [23] = experiment: Termiticidal activity against Coptotermes formosanus placed on 0.1 % wt/wt compound treated filter paper assessed as termite mortality measured 6 days post compound exposure; in short: as §1
Coptotermes formosanus [24] = experiment: Termiticidal activity against Coptotermes formosanus placed on 0.5 % wt/wt compound treated filter paper assessed as termite mortality measured 6 days post compound exposure; in short: as §1
Coptotermes formosanus [25] = experiment: Termiticidal activity against Coptotermes formosanus placed on 0.5 % wt/wt compound treated filter paper assessed as termite mortality measured 3 days post compound exposure; in short: as §1
Coptotermes formosanus [26] = experiment: Termiticidal activity against Coptotermes formosanus placed on 0.5 % wt/wt compound treated filter paper assessed as termite mortality measured 21 days post compound exposure; in short: as §1
Coptotermes formosanus [27] = experiment: Termiticidal activity against Coptotermes formosanus placed on 0.5 % wt/wt compound treated filter paper assessed as termite mortality measured 11 days post compound exposure; in short: as §1
Coptotermes formosanus [28] = experiment: Antifeedant activity against Coptotermes formosanus placed on 0.5 % wt/wt compound treated filter paper assessed as filter paper consumption measured 21 days post compound exposure (reference value: 23.6 +/- 13.6 mg)
Coptotermes formosanus [29] = experiment: Termiticidal activity against Coptotermes formosanus placed on 0.001 % wt/wt compound treated filter paper assessed as termite mortality measured 21 days post compound exposure; in short: as §1
Coptotermes formosanus [30] = experiment: Termiticidal activity against Coptotermes formosanus placed on 0.01 % wt/wt compound treated filter paper assessed as termite mortality measured 21 days post compound exposure; in short: as §1
Coptotermes formosanus [31] = experiment: Termiticidal activity against Coptotermes formosanus placed on 0.05 % wt/wt compound treated filter paper assessed as termite mortality measured 21 days post compound exposure; in short: as §1
Coptotermes formosanus [32] = experiment: Termiticidal activity against Coptotermes formosanus placed on 0.1 % wt/wt compound treated filter paper assessed as termite mortality measured 21 days post compound exposure; in short: as §1
Coptotermes formosanus [33] = experiment: Antifeedant activity against Coptotermes formosanus placed on 0.001 % wt/wt compound treated filter paper assessed as filter paper consumption measured 21 days post compound exposure (reference value: 23.6 +/- 13.6 mg)
Coptotermes formosanus [34] = experiment: Antifeedant activity against Coptotermes formosanus placed on 0.01 % wt/wt compound treated filter paper assessed as filter paper consumption measured 21 days post compound exposure (reference value: 23.6 +/- 13.6 mg)
Coptotermes formosanus [35] = experiment: Antifeedant activity against Coptotermes formosanus placed on 0.05 % wt/wt compound treated filter paper assessed as filter paper consumption measured 21 days post compound exposure (reference value: 23.6 +/- 13.6 mg)
Coptotermes formosanus [36] = experiment: Antifeedant activity against Coptotermes formosanus placed on 0.1 % wt/wt compound treated filter paper assessed as filter paper consumption measured 21 days post compound exposure (reference value: 23.6 +/- 13.6 mg)

Q: For CC1=C(C)C(=O)C(Cl)=C(Cl)C1=O, which mortality (Coptotermes formosanus [1]) is on record?
A: 26.3%

Q: And the mortality (Coptotermes formosanus [2])?
A: 10%

Q: And the mortality (Coptotermes formosanus [3])?
A: 5%

Q: What about the mortality (Coptotermes formosanus [4]) of the same molecule?
A: 60%

Q: And the mortality (Coptotermes formosanus [5])?
A: 100%

Q: And the mortality (Coptotermes formosanus [6])?
A: 26.3%

Q: What about the mortality (Coptotermes formosanus [7]) of the same molecule?
A: 7.5%

Q: And the mortality (Coptotermes formosanus [8])?
A: 5%

Q: What about the mortality (Coptotermes formosanus [9]) of the same molecule?
A: 41.3%

Q: And the mortality (Coptotermes formosanus [10])?
A: 100%

Q: What about the mortality (Coptotermes formosanus [11]) of the same molecule?
A: 6.8%

Q: What about the mortality (Coptotermes formosanus [12]) of the same molecule?
A: 3.8%

Q: And the mortality (Coptotermes formosanus [13])?
A: 3.4%

Q: And the mortality (Coptotermes formosanus [14])?
A: 30.4%

Q: What about the mortality (Coptotermes formosanus [15]) of the same molecule?
A: 2.5%

Q: What about the mortality (Coptotermes formosanus [16]) of the same molecule?
A: 3.8%

Q: And the mortality (Coptotermes formosanus [17])?
A: 1.3%

Q: And the mortality (Coptotermes formosanus [18])?
A: 26.3%

Q: And the mortality (Coptotermes formosanus [19])?
A: 100%

Q: What about the mortality (Coptotermes formosanus [20]) of the same molecule?
A: 1.3%

Q: And the mortality (Coptotermes formosanus [21])?
A: 3.8%

Q: And the mortality (Coptotermes formosanus [22])?
A: 0%

Q: And the mortality (Coptotermes formosanus [23])?
A: 1.3%

Q: And the mortality (Coptotermes formosanus [24])?
A: 100%

Q: And the mortality (Coptotermes formosanus [25])?
A: 100%

Q: And the mortality (Coptotermes formosanus [26])?
A: 100%

Q: And the mortality (Coptotermes formosanus [27])?
A: 100%

Q: And the Activity (Coptotermes formosanus [28])?
A: 3.2 mg

Q: What about the mortality (Coptotermes formosanus [29]) of the same molecule?
A: 27.5%

Q: What about the mortality (Coptotermes formosanus [30]) of the same molecule?
A: 10%

Q: What about the mortality (Coptotermes formosanus [31]) of the same molecule?
A: 5%

Q: And the mortality (Coptotermes formosanus [32])?
A: 68.8%

Q: What about the Activity (Coptotermes formosanus [33]) of the same molecule?
A: 17.5 mg

Q: And the Activity (Coptotermes formosanus [34])?
A: 25 mg

Q: What about the Activity (Coptotermes formosanus [35]) of the same molecule?
A: 18.3 mg

Q: What about the Activity (Coptotermes formosanus [36]) of the same molecule?
A: 13.1 mg
